Fewer inactive variants are shown than the library holds.
B1: tRNA (parent)
chain: GUUCCGUUGGCGUAAUGGUAACGCGUCUCCCUCCUAAGGAGAAGACUGCGGGUUCGAGUCCCGUACGGAACG

Variants of: B1
Test: yeast fitness relative to wild type (ratio to wild type); higher = fitter; tRNA-Arg(CCU), competitive growth, 37 C, YPD
Outline: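 Changes in genotype frequencies gave Darwinian fitness relative to wild type. Frequencies were read by 100-nucleotide paired-end sequencing of gene amplicons before and after pooled Saccharomyces cerevisiae strains, carrying tRNA-Arg(CCU) gene variants at the native locus, were competed in YPD at 37°C for 24 hours in six replicates. A genotype was kept only with ≥ 100 starting reads, and estimates < 0.5 were set to 0.5.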

Variant | yeast fitness
U7A A21C C33A A45U C62A | ≤ 0.5
U7A G17C A37G C49A | ≤ 0.5
U7A C31G G63A | ≤ 0.5
U7A G9C G17C A40U A65C | ≤ 0.5
G6C U64G | 0.63
G6C U64C | 0.87
U7A C29G A36G | ≤ 0.5
U7A A14C G25A C30G C61U | ≤ 0.5
U7A A37G A40G A69U | ≤ 0.5
U7A C33A C46U G63U | 0.574
U7A G17C C24G C29A | ≤ 0.5
U7A A36G | 0.662
U7A G10A C30A A43C | ≤ 0.5
U7A G9C G17C A43U G48A | ≤ 0.5
U7A A21C U26A C30A A45G G52A | 0.547
U7A C24G C29G C30U A40C G68C | 0.663
G6U U8C | 0.769
G6U C34U C61U | ≤ 0.5
U7A C22A G52A G58A | ≤ 0.5
U7A G18A C33A G38C | ≤ 0.5
U7A C29A G58A C61G G63A A70U | 0.526
G6C U53G | 0.519
U7A C46G A69C | 0.607
U7A A45C G68A | ≤ 0.5

Variant | yeast fitness
U7A C49G G50C C62U | ≤ 0.5
U7A G18C C27A C31G A43G | ≤ 0.5
U7A A14U C22U C27A C33U A45C U53C A69C | 0.632
G6C U54C C66A | 0.6
U7A C24G C29G C30U A40C | 0.96
U7A A36G A40U C46G | ≤ 0.5
U7A A14G A15C A36G A40U C46A G52C A70U | 0.649
U7A C22G C24G U28C G56A A65U | ≤ 0.5
U7A A43U G52C | ≤ 0.5
U7A C61G | 0.563
U7A A20C G68C | 0.539
U7A G17A G23A A45C U47A G50A | ≤ 0.5
U7A G10A A40G C60U | ≤ 0.5
U7A G9C C30U C34G A37G G68C | ≤ 0.5
U7A G10C A40G U53A G63A | ≤ 0.5
G6C U47C | 1.01
G6C U47G | 0.588
U7A C29U | 0.67
U7A C24U A69U | ≤ 0.5
U7A G9C G17C G48A C60U | ≤ 0.5
U7A G9C G17C C46A G68C | ≤ 0.5
U7A A20G C49G G67A | ≤ 0.5
U7A C55G | ≤ 0.5
U7A G9C G17C G48A U54A | ≤ 0.5

Variant | yeast fitness
U7A A65U A70G | 0.677
U7A C29G C46G G58A | ≤ 0.5
U7A G10C G52A U54C C60G | 0.518
G6C U47A G51C A65G | 0.644
U7A A43C | 0.824
U7A A14U C31G | ≤ 0.5
U7A G10A A20C C29A C61U C66U | ≤ 0.5
U7A G39C | 0.608
U7A A21C C30U A42C G48C | ≤ 0.5
U7A G9A U13A G56A | 0.535
U7A C11U A15G A65C | ≤ 0.5
U7A G23C C49G | 0.566
U7A A21U A65C | 0.577
U7A C46G | 0.787
U7A C34G A40C A57U | ≤ 0.5
U7A A20C U59A A65C | 0.662
U7A A37U | 0.696
U7A A37G | 0.585
U7A G23C C49G C66A | ≤ 0.5
U7A G10A A20C C29A G63A A70C | ≤ 0.5
U7A G39A C49A | ≤ 0.5
U7A C34U C55G | ≤ 0.5
U7A A14G C31U A43C C46U G63C C66U | ≤ 0.5
U7A G12C U54G | 0.673

Variant | yeast fitness
U7A G10C A57U | ≤ 0.5
U7A G23C C33G A42G C46U U64C | ≤ 0.5
U7A A37C A43C | 0.583
U7A C11G U28G U32A G38C | ≤ 0.5
U7A A36U A45G U47A | ≤ 0.5
U7A A45G C61A A70G | ≤ 0.5
U7A A20G G23A U26G G67A | ≤ 0.5
U7A C24G C33U G41C | ≤ 0.5
U7A G10A C27A C30G G41C | ≤ 0.5
U7A A15C G23C C27U G56A C61A | 0.602
U7A A36U A37U | 0.768
U7A C30A A70U | 0.601
U7A C27A G67A | ≤ 0.5
U7A G12A C34G C62U G68C | ≤ 0.5
U7A A21C U54C C61G | ≤ 0.5
U7A C24G A69U | ≤ 0.5
U7A C22A C29A G44C | ≤ 0.5
U7A C24U U54C A69U | ≤ 0.5
U7A G23A A43U | ≤ 0.5
U7A C24U C33A A65U | 0.58
U7A C11A A21C C29U C49U G56A | ≤ 0.5
U7A C29G U32C G38A | ≤ 0.5
U7A C11U C22U G38C | ≤ 0.5
U7A C22U U26C A40G A43U C49A | ≤ 0.5

Variant | yeast fitness
U7A A14G A21C U47A G48A | ≤ 0.5
U7A C29G A70U | ≤ 0.5
U7A C27A C29G C30G U47A A70G | ≤ 0.5
U7A C27U G52C | 0.583
U7A G23C C34G U35G A40U A70C | ≤ 0.5
U7A C29G C46G | ≤ 0.5
U7A G9A U13A A70U | ≤ 0.5
U7A A45C C66U | 0.535
U7A A45G C61G | ≤ 0.5
U7A A21G C30G A36G C46G C66U | ≤ 0.5
U7A C27U C30A A69U | ≤ 0.5
U7A A14C A20G | ≤ 0.5
U7A A21U G41A U64A | ≤ 0.5
U7A G9C G17C G48A G67A | ≤ 0.5
U7A G9C G17C G48A G67U | ≤ 0.5
U7A G23A C24U U35A C60A A69C | 0.706
U7A G23A C24U U35A C60A A69U | ≤ 0.5
U7A G10A A15U G56A A69U | ≤ 0.5
U7A G10C C27G U32A G56C | ≤ 0.5
U7A A20U G52A | ≤ 0.5
U7A C66G | 0.62
U7A C55U G67C | ≤ 0.5
U7A G23C C31G C33U A42G G52C G58C | ≤ 0.5
U7A A20U G23C U26A C33A A57U | ≤ 0.5

Variant | yeast fitness
U7A G10A C33A A36C | ≤ 0.5
U7A A36U A45G U47A G68A | ≤ 0.5
U7A A21U C27G C33G A45U | 0.506
U7A G9C G17C C49U C62G | ≤ 0.5
U7A A20G C31U A57C A65U | ≤ 0.5
U7A G10C C30G C34U | ≤ 0.5
U7A A21U G41A C66A | 0.684
U7A C24U | 0.669
U7A G10C C22U C27G G50U C66U | ≤ 0.5
U7A A20G C22A A40G G41C | ≤ 0.5
U7A C27G C33A A36G G58A C66U | ≤ 0.5
U7A A40U C61G G67U | ≤ 0.5
U7A A21C C29U A37G C55U | 0.568
U7A G12C C27G C31A C46A G56C | 0.587
U7A A37G A40G A43G G52C U59G C66U A69U | ≤ 0.5
U7A C46G A65U | 0.686
U7A C46G A65C | 0.848
U7A A20C G67C | ≤ 0.5
G6U U7C A70C | ≤ 0.5
U7A A21G C30G A36G | ≤ 0.5
U7A C29G G38A G44A C46U C62G | ≤ 0.5
U7A A21C U32C | ≤ 0.5
U7A C34A A42C G58A | ≤ 0.5
U7A C29U A37C U53A C55U C60A | ≤ 0.5

Variant | yeast fitness
U7A A15C A57G | ≤ 0.5
U7A C11A A20G G23A U26G G50A G52A C60U C61G | ≤ 0.5
U7A G23A C60A | ≤ 0.5
U7A A14C A42G A57U | ≤ 0.5
U7A C29A G50C | ≤ 0.5
U7A G18A U19G C62A | 0.633
U7A C31G U64A C66U G68C | ≤ 0.5
U7A A21U A42G C55U A70C | ≤ 0.5
U7A C34A C46U | ≤ 0.5
U7A C31G | 0.78
U7A C27A A65U | 0.603
U7A C30G A43C A57U G58A | ≤ 0.5
U7A A21U G51C C62U | 0.816
U7A G23A C29A C61U | 0.573
U7A C22G A57U | ≤ 0.5
U7A C22G A57G | ≤ 0.5
U7A A20G G23A U26G G50U | ≤ 0.5
U7A G9C G17C G48A C62A | ≤ 0.5
U7A C60U | 0.652
U7A C60G | 0.561
U7A C49G | 0.779
U7A C49A | 0.634
U7A C22G G38C C60U | ≤ 0.5
